Consider eight compounds from ChEMBL document CHEMBL1142636 (2000).

The structures appear in SMILES notation. Converted amounts (≈) assume the structure as drawn.

One test has as its system NCI-H226. As to the kind of experiment: Growth inhibition of human NCI-H226 cells. The test is classed as functional.
A further test concerns HCT-8. As to the kind of experiment: Growth inhibition of human HCT8 cells. The test is classed as functional. As to conditions: read-out: ED50 (the source's name). In short, it runs like this:
(§1)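 In-house cytotoxicity assay following an NCI protocol, run on a panel of human tumour lines: KB nasopharyngeal epidermoid carcinoma and HCT-8 ileocecal adenocarcinoma. Potency is reported as ED50 in µg/mL.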

The next test deals with KB. Kind of test: Growth inhibition of human KB cells. The format is functional. To be noted: read-out: ED50 (the source's name). The method, boiled down: as §1
In the next test the test system is SK-MEL-5. As to the kind of experiment: Growth inhibition of human SK-MEL-5 cells. To be noted: for EC50: read-out: ED50 (the source's name). The test is classed as functional. In short, it runs like this:
(§2)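 Tested at the NCI in its human disease-oriented in vitro screen of 60 tumour cell lines, following the Monks et al. methods. Activity is expressed as GI50, given as log molar values.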

For a further test, the system named is COLO 205. As to the kind of experiment: Growth inhibition of human COLO205 cells. The format is functional. As to conditions: for EC50: read-out: ED50 (the source's name).
The next test has as its system SN12C. As to the kind of experiment: Growth inhibition of human SN12C cells. The format is functional. The method, boiled down:
as §2

Another test has as its system TK-10. Kind of test: Growth inhibition of human TK10 cells. The format is functional. The method, boiled down: as §2
A further test concerns SR. Kind of test: Growth inhibition of human SR cells. The test is classed as functional. In short, it runs like this: as §2
A further test concerns NCI-H460. Kind of test: Growth inhibition of human NCI-H460 cells. The format is functional.
For a further test, the system named is UO-31. As to the kind of experiment: Growth inhibition of human UO31 cells. The format is functional. The method, boiled down:
as §2

A further test relates to SNB-75. Kind of test: Growth inhibition of human SNB75 cells. The format is functional. The method, boiled down:
as §2

Another test concerns HT-29. As to the kind of experiment: Growth inhibition of human HT29 cells. The test is classed as functional.
A further test relates to KM12. As to the kind of experiment: Growth inhibition of human KM12 cells. The test is classed as functional.
The next test deals with HCT-116. As to the kind of experiment: Growth inhibition of human HCT116 cells. The test is classed as functional.
Test [1] in a line: Growth inhibition of human DMS144 cells. The format is functional.
In a further test the test system is M14. Kind of test: Growth inhibition of human M14 cells. The format is functional.
Another test relates to SK-MEL-2. As to the kind of experiment: Growth inhibition of human SK-MEL-2 cells. The test is classed as functional. The method, boiled down: as §2
Test [2] can be described thus: Growth inhibition of human OVACR8 cells. The format is functional.
Test [3] is described as follows: Growth inhibition of human OVACR5 cells. The test is classed as functional.
The next test concerns HCT-15. As to the kind of experiment: Growth inhibition of human HCT15 cells. The test is classed as functional.
Another test has as its system M19-MEL. Kind of test: Growth inhibition of human M19-MEL cells. The test is classed as functional.
The next test deals with SK-OV-3. As to the kind of experiment: Growth inhibition of human SK-OV-3 cells. The format is functional. In short, it runs like this:
as §2

The subject of the next test is SW-620. Kind of test: Growth inhibition of human SW620 cells. The format is functional. The method, boiled down:
as §2

For another test, the system named is A549. Kind of test: Growth inhibition of human A549 cells. The format is functional.
In a further test the test system is SF-539. As to the kind of experiment: Growth inhibition of human SF539 cells. The format is functional. The method, boiled down: as §2
A further test deals with HOP-62. Kind of test: Growth inhibition of human HOP62 cells. The format is functional.
A further test deals with U-251. As to the kind of experiment: Growth inhibition of human U251 cells. The format is functional. In short, it runs like this:
as §2

Another test has as its system Malme-3M. Kind of test: Growth inhibition of human MALME-3M cells. The test is classed as functional.
Test [4] is described as follows: Growth inhibition of human HL60(TB) cells. To be noted: HL-60. The format is functional, HL-60(TB).
The subject of a further test is NCI-H522. Kind of test: Growth inhibition of human NCI-H522 cells. The format is functional.
In another test the test system is HCC 2998. As to the kind of experiment: Growth inhibition of human HCC2998 cells. The test is classed as functional.
Test [5] is described as follows: Growth inhibition of human LXFL529 cells. The test is classed as functional. As to conditions: LXFL 529.
The test system of a further test is KM-20L2. As to the kind of experiment: Growth inhibition of human KM20L2 cells. The format is functional.
Another test relates to DMS-273. As to the kind of experiment: Growth inhibition of human DMS273 cells. The test is classed as functional.
In a further test the test system is HOP-92. As to the kind of experiment: Growth inhibition of human HOP92 cells. The format is functional.
Another test has as its system 786-0. As to the kind of experiment: Growth inhibition of human 786-0 cells. The format is functional.
The next test relates to LOX IMVI. As to the kind of experiment: Growth inhibition of human LOX IMVI cells. The format is functional.
The test system of a further test is MOLT-4. As to the kind of experiment: Growth inhibition of human MOLT4 cells. The format is functional.
A further test concerns CCRF-CEM. Kind of test: Growth inhibition of human CCRF-CEM cells. The format is functional.
For another test, the system named is UACC-62. Kind of test: Growth inhibition of human UACC62 cells. The format is functional. In short, it runs like this: as §2
The test system of the next test is K562. As to the kind of experiment: Growth inhibition of human K562 cells. The test is classed as functional.
In a further test the test system is IGROV-1. Kind of test: Growth inhibition of human IGROV1 cells. The test is classed as functional.
The test system of a further test is SK-MEL-28. As to the kind of experiment: Growth inhibition of human SK-MEL-28 cells. The format is functional. In short, it runs like this:
as §2

A short description of test [6]: Growth inhibition of human RPMI8266 cells. The format is functional.
Test [7] in a line: Growth inhibition of human […] cells. The test is classed as functional.
The test system of a further test is NCI-H322M. Kind of test: Growth inhibition of human NCI-H322M cells. The format is functional.
Another test concerns SNB-19. Kind of test: Growth inhibition of human SNB19 cells. The test is classed as functional. The method, boiled down:
as §2

Another test relates to ACHN. Kind of test: Growth inhibition of human ACHN cells. The format is functional.
A further test concerns DLD-1. As to the kind of experiment: Growth inhibition of human DLD1 cells. The format is functional.
The next test relates to SF-268. As to the kind of experiment: Growth inhibition of human SF268 cells. The test is classed as functional. In short, it runs like this: as §2

For `COc1cc(CO)cc2c1[nH]c1ccccc12` [KOENOLINE], in the test with NCI-H226, the GI50 (usually the concentration giving 50% growth inhibition) was 1.74 µM. The TGI in the test on NCI-H226 (read-out: pTGI) came to 5.25 µM.
In the case of `CC1=CC(=O)c2c([nH]c3ccc(C)cc23)C1=O`, the EC50 was found to be 5.47 µg/mL (≈ 24.3 µM) in the test with HCT-8, 4.6 µg/mL (≈ 20.4 µM) with KB, 5.29 µg/mL (≈ 23.5 µM) in the test with SK-MEL-5 and 3.2 µg/mL (≈ 14.2 µM) in the test with COLO 205.
With `COc1ccc2c3c([nH]c2c1)C(=O)C(C)=CC3=O`, the EC50 is 5.09 µg/mL (≈ 21.1 µM) with HCT-8, 4.51 µg/mL (≈ 18.7 µM) in the test on KB, 3.92 µg/mL (≈ 16.2 µM) in the test with SK-MEL-5 and 4.51 µg/mL (≈ 18.7 µM) in the test with COLO 205.
Turning to `COc1ccc2[nH]c3c(c2c1)C(=O)C(C)=CC3=O`, the EC50 with HCT-8 turned out to be 7.91 µg/mL (≈ 32.8 µM); in the test with KB, 0.76 µg/mL (≈ 3.15 µM); in the test with SK-MEL-5 it was 0.55 µg/mL (≈ 2.28 µM); with COLO 205, 0.87 µg/mL (≈ 3.61 µM).
Take `COc1cc(Cn2c3ccccc3c3cc(C)cc(OC)c32)cc2c1[nH]c1ccccc12`: the GI50 with SN12C is 25.1 µM; with TK-10, 25.1 µM; with SR it was 16.6 µM; in the test with NCI-H460 it was 10.7 µM; with UO-31, 25.1 µM; in the test with SNB-75 it was 22.9 µM. For the same compound, the GI50 was 17 µM in the test on HT-29; 10.2 µM in the test on KM12; 25.1 µM with HCT-116; 20 µM in [1]; 6.31 µM in the test with M14; 25.1 µM in the test with SK-MEL-2. In addition, the 50% growth inhibitory concentration (GI50) in the test with NCI-H226 is 17 µM; in test [2] it was 10.5 µM; in test [3] it was 25.1 µM; in the test with HCT-15, 17 µM; with M19-MEL it was 25.1 µM; in the test on SK-OV-3, 25.1 µM. In addition, the GI50 was 13.5 µM with SW-620; 23.4 µM in the test with A549; 9.77 µM with SF-539; 6.61 µM in the test on HOP-62; 25.1 µM in the test on U-251; 25.1 µM in the test on Malme-3M. Also, the GI50 in [4] was 12.3 µM; with NCI-H522 it was 5.37 µM; with SK-MEL-5, 25.1 µM; with HCC 2998, 25.1 µM; in [5], 17 µM; in the test on COLO 205, 25.1 µM. For the same compound, the GI50 in the test on KM-20L2 is 15.5 µM; with DMS-273, 15.1 µM; in the test with HOP-92, 5.37 µM; in the test on 786-0 it was 25.1 µM; with LOX IMVI it was 8.13 µM; in the test on MOLT-4, 8.51 µM. Moreover, the 50% growth inhibitory concentration (GI50) is 12 µM in the test with CCRF-CEM; 15.1 µM with UACC-62; 9.77 µM in the test on K562; 25.1 µM in the test on IGROV-1; 25.1 µM in the test on SK-MEL-28; 25.1 µM in [6]. The 50% growth inhibitory concentration (GI50) in [7] was 10.2 µM; with NCI-H322M, 25.1 µM; with SNB-19, 25.1 µM; in the test on ACHN, 12.3 µM; in the test with DLD-1 it was 25.1 µM; in the test on SF-268 it was 17.4 µM.
Take `CC1=CC(=O)c2c([nH]c3ccc(F)cc23)C1=O`: the EC50 in the test on HCT-8 was 4.76 µg/mL (≈ 20.8 µM); with KB, 2.03 µg/mL (≈ 8.86 µM); in the test on SK-MEL-5 it was 5.5 µg/mL (≈ 24 µM); in the test with COLO 205 it was 4.5 µg/mL (≈ 19.6 µM).
For `COc1ccc2c3c([nH]c2c1)C(=O)C=C(C)C3=O` the same measures were above 20 µg/mL, above 20 µg/mL, 7.25 µg/mL (≈ 30.1 µM) and above 20 µg/mL.
For `CC1=CC(=O)c2[nH]c3ccc(C)cc3c2C1=O` the same measures were 6.49 µg/mL (≈ 28.8 µM), 0.92 µg/mL (≈ 4.08 µM), 0.66 µg/mL (≈ 2.93 µM) and 3.52 µg/mL (≈ 15.6 µM).
